Measured values taken from ChEMBL document CHEMBL1255483, “Intra- and extracellular activities of dicloxacillin against Staphylococcus aureus in vivo and in vitro” (Antimicrob Agents Chemother, 2010).
Converted amounts (≈) assume the structure as drawn. The source made the active and inactive calls. No cut-off for these calls is given here.

Assays:
[1] = fT>MIC in Staphylococcus aureus E19977 infected NMRI mouse at 340 mg/kg administered every 24 hrs
[2] = Ratio of fCmax in NMRI mouse at 80 mg/kg to MIC for Staphylococcus aureus E19977
[3] = tested on: Staphylococcus aureus; test: Bacteriostatic activity against Staphylococcus aureus E19977 at MIC between 5 to 24 hrs; type: functional, organism-based
How it was run: (§1)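 Extracellular broth time- and concentration-kill test. The inoculum was ~10⁶ CFU/ml, exposed to a wide range of DCX concentrations, with CFU counted after 5 and 24 h. The read-out was Δlog CFU/ml versus time zero (mean ± SD, n = 3). A sigmoidal fit with slope 1 gave Emax and EC50. Cstatic was read by graphical interpolation as the concentration giving no change from the inoculum.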

[4] = Ratio of fAUC (24 hrs) in NMRI mouse at 120 mg/kg administered every 24 hrs to MIC for Staphylococcus aureus E19977; type: functional
How it was run: (§2)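 Free-drug AUC24/MIC was modelled for repeated subcutaneous regimens. Single-dose NMRI plasma concentration-time curves were combined with the best-fitting square-root expression for the concentration-dependent free fraction. The result was divided by the E19977 MIC.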

[5] = Ratio of fCmax in NMRI mouse at 200 mg/kg administered every 6 hrs to MIC for Staphylococcus aureus E19977; type: functional
How it was run: (§3)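 Free Cmax/MIC was modelled, not measured. Single-dose subcutaneous plasma curves from NMRI mice were projected to the multiple-dose regimens. Free fraction came from a square-root fit of unbound fraction versus total concentration. Binding was measured by ultrafiltration of mouse plasma spiked with 10–400 mg/liter and held 1 h at 37°C. MIC was for strain E19977.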

[6] = Ratio of fAUC (24 hrs) in NMRI mouse at 120 mg/kg administered every 6 hrs to MIC for Staphylococcus aureus E19977; type: functional
How it was run: as §2

[7] = species: Mus musculus; test: Protein binding in NMRI mouse infected with Staphylococcus aureus E19977 at 90 mg/l by ultrafiltration; type: ADME, organism-based; details: in vivo
How it was run: (§4)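 Plasma binding was measured by ultrafiltration. EDTA blood from healthy mice, or from NMRI mice infected intraperitoneally for 6 h with E19977, was spiked with DCX at 10–400 mg/liter, with PBS controls. Samples were held 1 h at 37°C, then centrifuged through 30-kDa filters at 3,000 × g for 8 min at 37°C. Total and filtrate drug were measured by S. lutea bioassay.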

[8] = Ratio of fAUC (24 hrs) in NMRI mouse at 160 mg/kg administered every 3 hrs to MIC for Staphylococcus aureus E19977; type: functional
How it was run: as §2

[9] = Ratio of fAUC (24 hrs) in NMRI mouse at 80 mg/kg administered every 3 hrs to MIC for Staphylococcus aureus E19977
[10] = Half-life in NMRI mouse at 300 mg/kg, sc; type: ADME, organism-based; set-up: dose 300 mg/kg, route subcutaneous; details: in vivo
How it was run: (§5)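 Single subcutaneous DCX doses given to NMRI mice. Blood was collected into EDTA tubes, and plasma drug was assayed by microbiological bioassay with S. lutea ATCC 9391 (detection limit 1.5 mg/liter, linear to 100 mg/liter). Values came from noncompartmental analysis. Terminal half-life was fitted monoexponentially to the last four time points. AUC24 combined the trapezoidal rule over mean points with exact integration of the fitted curve extrapolated to 24 h.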

[11] = species: Mus musculus; test: Protein binding in NMRI mouse at 30 mg/l by ultrafiltration; type: ADME, organism-based; details: in vivo
How it was run: as §4

[12] = tested on: Staphylococcus aureus; test: Bactericidal activity against Staphylococcus aureus ATCC 25923 assessed as log reduction in bacterial count at 10 times MIC after 5 hrs by time-kill assay; type: functional
How it was run: (§6)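 Broth time-kill: MSSA at 10⁶ CFU/ml exposed to a wide range of dicloxacillin concentrations. CFU counted after 5 and 24 h and expressed as change in log₁₀ CFU/ml from time zero. Multiples refer to the MIC by CLSI microdilution at pH 7.4. n = 3.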

[13] = fT>MIC in Staphylococcus aureus E19977 infected NMRI mouse at 30 mg/kg administered every 2 hrs; type: functional
How it was run: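 Calculated percentage of 24 h at steady state that free plasma DCX exceeds the strain MIC (microdilution, pH 7.4). Concentrations were simulated from single subcutaneous dose plasma curves in NMRI mice (S. lutea bioassay), adjusted with a square-root model of concentration-dependent free fraction from ultrafiltration. The regimen was dosed subcutaneously in mice infected intraperitoneally with 10^7.4 CFU, and peritoneal CFU were read after 24 h of therapy.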

[14] = tested on: Staphylococcus aureus; test: Antimicrobial activity against Staphylococcus aureus E19977 after 24 hrs; type: functional, organism-based; details: E19977, 24 h
How it was run: as §1

[15] = Ratio of fCmax in NMRI mouse at 80 mg/kg administered every 8 hrs to MIC for Staphylococcus aureus E19977; type: functional
How it was run: as §3

[16] = AUC (24 hrs) in NMRI mouse at 1200 mg/kg, sc; type: ADME, organism-based; set-up: time < 24 hr, dose 1200 mg/kg, route subcutaneous; details: plasma
[17] = tested on: Staphylococcus aureus; test: Bacteriostatic activity against Staphylococcus aureus ATCC 25923 infected in human THP-1 cells at 100 times MIC after 5 hrs; type: functional, organism-based
How it was run: (§7)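 Human THP-1 macrophages were infected with opsonized S. aureus at 4 bacteria per macrophage for 45 min. Non-phagocytized bacteria were removed by washing and a brief incubation in PBS with gentamicin 50 mg/liter. Cells were then incubated up to 24 h with DCX over a wide range of extracellular concentrations. The read-out was Δlog CFU per mg cell protein versus time zero (n = 3), with sigmoidal fitting and Cstatic by interpolation.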

[18] = tested on: Staphylococcus aureus; test: Bacteriostatic activity against Staphylococcus aureus E19977 after 24 hrs; type: functional
How it was run: as §1

[19] = tested on: Staphylococcus aureus; test: Bactericidal activity against Staphylococcus aureus E19977 assessed as log change in bacterial count after 24 hrs; type: functional
How it was run: as §1

[20] = Ratio of fAUC (24 hrs) in NMRI mouse at 30 mg/kg administered every 2 hrs to MIC for Staphylococcus aureus E19977; type: functional
How it was run: (§8)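 Modeled free AUC over 24 h divided by the MIC, not measured directly. Single subcutaneous DCX doses were given to NMRI mice, and plasma was assayed by S. lutea bioassay. Noncompartmental analysis used trapezoidal mean points plus a fitted monoexponential extrapolated to 24 h. Free fraction came from a square-root fit to plasma ultrafiltration binding (10–400 mg/liter spike, 1 h, 37°C). The MIC was measured by broth microdilution at pH 7.4.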

[21] = Ratio of fAUC (24 hrs) in NMRI mouse at 80 mg/kg administered every 8 hrs to MIC for Staphylococcus aureus E19977; type: functional
How it was run: as §8

[22] = Half-life in NMRI mouse at 120 mg/kg, sc; type: ADME, organism-based; set-up: dose 120 mg/kg, route subcutaneous; details: in vivo
How it was run: as §5

[23] = tested on: Staphylococcus aureus; test: Bactericidal activity against Staphylococcus aureus ATCC 25923 assessed as log reduction in bacterial count at 10 times MIC after 24 hrs by time-kill assay; type: functional
How it was run: as §6

[24] = tested on: Staphylococcus aureus; test: Bacteriostatic activity against Staphylococcus aureus E19977 infected in human THP-1 cells at 10 times MIC after 5 hrs; type: functional, organism-based
How it was run: as §7

[25] = tested on: Staphylococcus aureus; test: Bactericidal activity against Staphylococcus aureus E19977 assessed as log reduction in bacterial count at MIC after 5 hrs by time-kill assay; type: functional
How it was run: as §6

[26] = Ratio of fAUC (24 hrs) in NMRI mouse at 120 mg/kg administered every 3 hrs to MIC for Staphylococcus aureus E19977; type: functional
How it was run: as §2

For `Cc1onc(-c2c(Cl)cccc2Cl)c1C(=O)N[C@@H]1C(=O)N2[C@@H]1SC(C)(C)[C@@H]2C(=O)O` [DICLOXACILLIN], the “fT>MIC” value [1] was 17.78%, the Ratio [2] was 30.64 and the Activity [3] was “Active”. For the same molecule, the fAUC/MIC [4] was 43.95 h, the Ratio [5] was 101.92 and the fAUC/MIC [6] was 175.82 h. It also gave an Activity [7] of 85.6%, a fAUC/MIC [8] of 556.4 h and a fAUC/MIC [9] of 168.69 h. The half-life [10] was 30 min, the Activity [11] was 91.5% and the FC [12] was <1. For the same molecule, the “fT>MIC” value [13] was 45.83%, the EC50 [14] was 0.5 µg/mL (≈ 1.06 µM) and the Ratio [15] was 30.64. The AUC at 24 h [16] was 190 µg·h/mL, the Activity [17] was “Active” and the Activity [18] was 0.43 mg/L. The Emax [19] was -3.81 deltalog10CFU/ml, the fAUC/MIC [20] was 39.32 h and the fAUC/MIC [21] was 63.49 h. For the same molecule, the half-life [22] was 22 min, the FC [23] was 3 and the Activity [24] was “Active”. For the same molecule, the FC [25] was <1 and the fAUC/MIC [26] was 350.73 h.
